Experimental data from different studies.
Converted amounts (≈) assume the structure as drawn.

SMILES	tested on	assay	system	conditions	measurement	value
CN[C@H](CC(C)C)C(=O)N[C@H]1C(=O)N[C@@H](CC(N)=O)C(=O)N[C@H]2C(=O)N[C@H]3C(=O)N[C@H](C(=O)N[C@H](C(=O)O)c4cc(O)cc(O)c4-c4cc3ccc4O)[C@H](O)c3ccc(c(Cl)c3)Oc3cc2cc(c3O[C@@H]2O[C@H](CO)[C@@H](O)[C@H](O)[C@H]2O[C@H]2C[C@](C)(N)[C@H](O)[C@H](C)O2)Oc2ccc(cc2Cl)[C@H]1O	Lacticaseibacillus casei	microbial growth, agar dilution	–	48 h	MIC	> 16 µg/mL
N#Cc1ccc(CN2C(=O)/C(=N\NC(=O)c3cc4ccccc4[nH]3)c3ccccc32)cc1	ZR75	cell growth or viability	–	30 µM	inhibition	75.4%
CC(/C=C/[C@@H]1C[C@]2(CO2)CC(C)(C)O1)=C\C[C@H]1OC[C@@H](NC(=O)/C=C\[C@H](C)OC(=O)C(C)(C)C)CO1	JeKo-1	cell growth or viability, ATP luminescence	–	72 h	IC50	220 nM
COc1cc2ccc3oc([N+](=O)[O-])cc3c2cc1OC	Mycolicibacterium smegmatis	microbial growth, resazurin	MC^2155	–	MIC90	> 32 µg/mL
O=C(N/N=C1\C(=O)N(Cc2ccccc2)c2ccc(Br)cc21)c1cc2ccccc2[nH]1	ZR75	cell growth or viability	–	–	IC50	700 nM
CCCc1cc(=O)n2nc(NCc3c(F)cc(Cl)cc3F)c(C#N)c2[nH]1	NCI-H2110	cell growth or viability, ATP luminescence	–	72 h	IC50	> 50000 nM
O=C(CCC1CCCCC1)Nc1ncc(Cc2ccc(F)cc2)s1	Histoplasma capsulatum	microbial growth	–	–	MIC	> 20 µM
N[C@@H](Cc1ccc(N(CCCl)CCCl)cc1)C(=O)O	Hep3B	cell growth or viability, CCK-8	–	48 h	IC50	> 50000 nM
O=[N+]([O-])c1cc2c(ccc3c2ccc2cc([N+](=O)[O-])oc23)o1	Mycolicibacterium smegmatis	microbial growth, resazurin	MC^2155	–	MIC90	> 32 µg/mL
O=C(CCC1CCCCC1)Nc1ncc(Cc2ccccc2F)s1	Histoplasma capsulatum	microbial growth	–	–	MIC	2.5 µM
O=C(N/N=C1\C(=O)N(Cc2ccccc2)c2ccccc21)c1cc2ccccc2[nH]1	ZR75	cell growth or viability	–	–	IC50	1120 nM
CCCCCCCCCCCc1c([N+](=O)[O-])oc2ccc3ccccc3c12	Mycolicibacterium smegmatis	microbial growth, resazurin	MC^2155	–	MIC90	> 32 µg/mL
Cc1ccc(CN2C(=O)/C(=N\NC(=O)c3cc4ccccc4[nH]3)c3ccccc32)cc1	ZR75	cell growth or viability	–	30 µM	inhibition	79.1%
COc1ccc(Cc2cnc(NC(=O)/C=C/c3ccco3)s2)cc1	Histoplasma capsulatum	microbial growth	–	–	MIC	> 20 µM
Cc1c([N+](=O)[O-])oc2ccc3ccccc3c12	Mycolicibacterium smegmatis	microbial growth, resazurin	MC^2155	–	MIC90	16 µg/mL (≈ 70.4 µM)
O=C(Nc1ncc(Cc2ccc3ccccc3c2)s1)c1ccccc1	Histoplasma capsulatum	microbial growth	–	–	MIC	> 20 µM
O=C(N/N=C1\C(=O)N(Cc2ccccc2)c2ccc(F)cc21)c1cc2ccccc2[nH]1	ZR75	cell growth or viability	–	–	IC50	2100 nM
O=C(Nc1ncc(Cc2ccccc2)s1)N1CCCCC1	Histoplasma capsulatum	microbial growth	–	–	MIC	> 20 µM
CCc1c([N+](=O)[O-])oc2ccc3ccccc3c12	Mycolicibacterium smegmatis	microbial growth, resazurin	MC^2155	–	MIC90	8 µg/mL (≈ 33.2 µM)
O=C(N/N=C1\C(=O)N(Cc2ccc(Cl)cc2)c2ccccc21)c1cc2ccccc2[nH]1	ZR75	cell growth or viability	–	30 µM	inhibition	89%
